ChEMBL document CHEMBL4177758, “Rational Drug Design of Topically Administered Caspase 1 Inhibitors for the Treatment of Inflammatory Acne” (J Med Chem, 2018)

Columns and labels:
Caspase-1 [1] = target: T1, Caspase-1 (Homo sapiens, UniProt P29466); assay: Inhibition of human recombinant caspase-1 using AC-WEHD-AMC as substrate at Km after 20 mins by fluorescence assay; details: read-out: IC50
T1 sequence (P29466 whole entry): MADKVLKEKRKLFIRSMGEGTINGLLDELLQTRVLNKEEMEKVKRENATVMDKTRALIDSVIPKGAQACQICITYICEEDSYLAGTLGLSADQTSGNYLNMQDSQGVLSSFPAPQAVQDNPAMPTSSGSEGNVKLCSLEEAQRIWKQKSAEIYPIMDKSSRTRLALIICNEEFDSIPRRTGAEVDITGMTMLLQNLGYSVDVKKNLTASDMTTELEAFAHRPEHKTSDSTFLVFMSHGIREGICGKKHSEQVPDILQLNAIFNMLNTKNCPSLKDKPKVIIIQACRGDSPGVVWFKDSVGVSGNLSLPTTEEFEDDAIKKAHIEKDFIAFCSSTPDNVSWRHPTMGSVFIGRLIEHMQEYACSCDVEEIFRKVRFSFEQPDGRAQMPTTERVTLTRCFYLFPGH

[2] = Lipophilicity, log D of the compound at pH 6.5 by chromatographic method; format: physicochemical; details: buffer
Outline: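 Chromatographic lipophilicity at pH 6.5, converted to ChromLogD = CHI × 0.0857 − 2.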

Caspase-1 [3] = target: T1, Caspase-1; assay: Inhibition of caspase-1 in human THP1 cells assessed as decrease in LPS-induced IL-1beta secretion after overnight incubation by sandwich immunoassay; format: cell-based
[4] = Chemical stability in 96% ethanol assessed as parent compound recovery at 23 degC after 3 months; format: physicochemical; details: read-out: Drug recovery
Outline: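 Compounds bearing the aspartyl aldehyde warhead are held in 96% ethanol at 23 °C and assayed as percent of parent compound recovered. Readings taken after 4 weeks are projected to 12 weeks with best-fit kinetic-order equations. Tautomers and potential stereoisomers are counted as parent.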

[5] = Phototoxicity in NHEK assessed as decrease in cell viability after 24 hrs in presence of UV light by neutral red uptake assay; details: human
Outline: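 Keratinocyte neutral red uptake assay adapted from the OECD 432 3T3 NRU test. Cells are irradiated with a simulated daily UV dose of 6 J/cm², and viability is read after 24 h exposure to compound.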

Caspase-3 = target: T2, Caspase-3 (Homo sapiens, UniProt P42574); assay: Inhibition of human recombinant caspase-3 using Ac-DEVD-AMC as substrate at Km after 20 mins by fluorescence assay
T2 sequence (P42574 whole entry): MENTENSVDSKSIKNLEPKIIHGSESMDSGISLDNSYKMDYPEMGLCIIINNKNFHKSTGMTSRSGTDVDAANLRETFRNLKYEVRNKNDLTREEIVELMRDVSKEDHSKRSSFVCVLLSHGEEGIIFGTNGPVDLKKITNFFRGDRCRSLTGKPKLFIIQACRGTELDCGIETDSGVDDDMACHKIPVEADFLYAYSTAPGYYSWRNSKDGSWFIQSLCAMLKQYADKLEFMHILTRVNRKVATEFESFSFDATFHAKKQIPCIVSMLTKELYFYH
Outline: (§1)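 Human recombinant caspases in pH 7.4 HEPES buffer (100 mM NaCl, 0.1% CHAPS, 1 mM EDTA, 10% glycerol, 10 mM DTT), each with its own AMC substrate at a final concentration equal to its Km. Compounds tested at 10 000–0.04 nM in 1% DMSO. Enzyme level is set to convert under 20% of substrate in 20 min, or 2 h depending on activity, at room temperature. AMC read at 340/450 nm; IC50 from a four-parameter logistic fit.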

Caspase-5 = target: T3, Caspase-5 (Homo sapiens, UniProt P51878); assay: Inhibition of human recombinant caspase-5 using AC-WEHD-AMC as substrate at Km after 20 mins by fluorescence assay; outline: as §1
T3 sequence (P51878 whole entry): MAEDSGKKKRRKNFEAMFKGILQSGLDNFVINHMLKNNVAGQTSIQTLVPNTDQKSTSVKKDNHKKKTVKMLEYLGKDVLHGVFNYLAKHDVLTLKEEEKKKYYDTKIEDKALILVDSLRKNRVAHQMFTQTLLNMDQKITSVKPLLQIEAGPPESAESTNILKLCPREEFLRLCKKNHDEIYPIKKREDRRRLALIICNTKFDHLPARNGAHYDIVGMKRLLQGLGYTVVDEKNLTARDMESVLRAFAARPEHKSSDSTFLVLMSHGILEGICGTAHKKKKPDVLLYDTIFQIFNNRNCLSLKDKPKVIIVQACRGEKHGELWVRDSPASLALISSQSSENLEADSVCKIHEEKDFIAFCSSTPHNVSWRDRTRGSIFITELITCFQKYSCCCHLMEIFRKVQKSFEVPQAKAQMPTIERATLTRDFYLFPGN

Caspase-6 = target: T4, Caspase-6 (Homo sapiens, UniProt P55212); assay: Inhibition of human recombinant caspase-6 using Ac-VEID-AMC as substrate at Km after 20 mins by fluorescence assay; outline: as §1
T4 sequence (P55212 whole entry): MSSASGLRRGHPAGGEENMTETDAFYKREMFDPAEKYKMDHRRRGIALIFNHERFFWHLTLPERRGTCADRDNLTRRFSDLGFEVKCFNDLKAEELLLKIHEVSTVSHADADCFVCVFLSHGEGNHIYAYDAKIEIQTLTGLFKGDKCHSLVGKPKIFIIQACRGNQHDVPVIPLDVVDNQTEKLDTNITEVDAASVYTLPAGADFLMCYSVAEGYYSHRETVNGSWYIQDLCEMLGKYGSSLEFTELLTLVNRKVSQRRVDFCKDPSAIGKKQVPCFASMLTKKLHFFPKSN

Caspase-7 = target: T5, Caspase-7 (Homo sapiens, UniProt P55210); assay: Inhibition of human recombinant caspase-7 using Ac-DEVD-AMC as substrate at Km after 20 mins by fluorescence assay; outline: as §1
T5 sequence (P55210 whole entry): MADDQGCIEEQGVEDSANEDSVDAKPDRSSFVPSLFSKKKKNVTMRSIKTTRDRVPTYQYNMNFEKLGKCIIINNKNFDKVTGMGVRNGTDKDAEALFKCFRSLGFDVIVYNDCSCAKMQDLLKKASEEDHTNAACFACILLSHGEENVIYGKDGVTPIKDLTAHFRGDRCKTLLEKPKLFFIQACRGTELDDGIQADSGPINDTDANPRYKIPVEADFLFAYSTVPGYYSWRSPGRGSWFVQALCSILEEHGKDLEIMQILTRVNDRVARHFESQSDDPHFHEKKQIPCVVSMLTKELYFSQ

Caspase-8 = Caspase-8 (Homo sapiens, UniProt Q14790); assay: Inhibition of human recombinant caspase-8 using Ac-IETD-AMC as substrate at Km after 20 mins by fluorescence assay; outline: as §1
Chain of Caspase-8 (Q14790 217-374 limits assumed): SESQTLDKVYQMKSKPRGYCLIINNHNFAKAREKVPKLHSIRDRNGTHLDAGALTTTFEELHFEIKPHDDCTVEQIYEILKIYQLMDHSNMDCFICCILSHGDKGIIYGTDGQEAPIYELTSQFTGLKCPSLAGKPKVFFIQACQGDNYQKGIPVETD
Chain of Caspase-8 (Q14790 385-479 limits assumed): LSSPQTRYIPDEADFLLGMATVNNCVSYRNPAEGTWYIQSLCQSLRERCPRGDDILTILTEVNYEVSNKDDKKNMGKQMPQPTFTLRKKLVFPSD

Caspase-1 [6] = target: T1, Caspase-1; assay: Inhibition of caspase-1 in human monocyte-derived macrophages assessed as decrease in LPS-induced IL-1beta secretion after 24 hrs by sandwich immunoassay
Outline: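 Cryopreserved human peripheral blood monocytes are cultured 10 days at 37 °C in RPMI with 10% heat-inactivated FBS and 100 ng/mL GM-CSF to give M1 macrophages. Cells are then stimulated with LPS 10 µg/mL plus IFNγ 20 ng/mL and treated with compound serial dilutions (10000–0.04 nM, 0.1% DMSO).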

[7] = Cmax in mouse dermis at 0.1 umol/cm'2 administered topically; format: ADME, tissue-based; details: topical or ocular
Outline: (§2)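 Mouse PK after one topical application of 0.1 μmol/cm², given as a 10 mM solution in PG/EtOH 3/7. Cmax is reported in μM for dermis and for plasma.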

[8] = Cmax in mouse plasma at 0.1 umol/cm'2 administered topically; details: topical or ocular; outline: as §2
[9] = Drug uptake in human dermis at 0.2 umol/cm'2 administered topically; format: ADME, tissue-based; details: topical_or_ocular, read-out: Drug uptake
Outline: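 Cryogenically preserved human skin explant given one topical application of 0.2 μmol/cm² from a 40 mM PG/EtOH 3/7 solution. Dermis concentration is reported in μM.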

[10] = Intrinsic clearance in human hepatocytes assessed per 10^6 cells; format: ADME, cell-based, Hepatocyte; details: read-out: CLH

IC50 (Caspase-1 [1]): 9.8 nM | chromatographic logD [2]: 3.7 | IC50 (Caspase-1 [3]): 38 nM | remaining at 2191.5 h [4]: 100% | IC50 (Caspase-3): > 10000 nM | IC50 (Caspase-5): 2980 nM | IC50 (Caspase-6): > 10000 nM | IC50 (Caspase-7): > 10000 nM | IC50 (Caspase-8): > 10000 nM | IC50 (Caspase-1 [6]): 160 nM | Cmax [7]: 4.2 µM | Cmax [8]: 0.0013 µM | concentration [9]: 4.5 µM | hepatocyte CLint [10]: 9.8 µL/min/1e6 cells
SMILES: Cc1cc(Nc2ccc3ccccc3c2)ccc1C(=O)Nc1cn(C(C)C)c(=O)n(C2(C(=O)N[C@H]3CC(=O)OC3O)CC2)c1=O (stereo not given in full)
Activity [5]: Non-Toxic
